Compound activity deposited in PubChem by several laboratories.
Hits are enriched below; roughly 2.4% of the tested compounds scored in any of these assays.
MT1-MMP act inh: blockers of MT1-MMP proenzyme processing, primary screen, HT1080 RFP-PRO-GFP cells, GFP/RFP fluorescence; GFP/RFP ratio fluorescence, overnight; percent of plate control window, DMSO zero; GFP/RFP ratio change, % at 20 µM; Matrix metalloproteinase-14 (Homo sapiens), P50281; hit rate 0.061% among 360,000;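 active = GFP/RFP ratio change of at least 30% with cell ATP level not reduced by more than half and red fluorescence within 50% of control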
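Compound: 20 µM single dose, 1% DMSO / System: HT1080 RFP-PRO-GFP cells / Controls: DMSO and RFP-L50D-GFP cell wells / Read-out basis: GFP/RFP fluorescence ratio / Schedule: overnight compound exposure at 37 °C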
NRP1-CendR mod: modulators of CendR peptide binding to NRP-1, primary screen, biochemical, fluorescence polarization, uHTS | Neuropilin-1 (Homo sapiens), O14786 | FAM-RPARPAR peptide binding to NRP-1 | inhibition, % at 25 µM | hit rate 0.85% among 360,000 | AID 602438, 2012;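 active = inhibition or corrected inhibition above about 18%, plus a signal ratio from 0.5 to 1.5, limit read from the data, passing the limit was not always enough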
DAGLB inhibitor: DAGLB lipase inhibitors, primary screen, biochemical, fluorescence, HTS; inhibition, % at 5.17 µM; HEK293T DAGLB membrane lysate, EnzChek fluorogenic substrate; hit rate 0.059% among 340,000; Diacylglycerol lipase-beta (Homo sapiens), Q8NCG7; in the data active = inhibition above about 34%;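 note: 0% = enzyme with vehicle and 100% = wells lacking enzyme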
Target sequence (Q8NCG7 whole entry, looked up): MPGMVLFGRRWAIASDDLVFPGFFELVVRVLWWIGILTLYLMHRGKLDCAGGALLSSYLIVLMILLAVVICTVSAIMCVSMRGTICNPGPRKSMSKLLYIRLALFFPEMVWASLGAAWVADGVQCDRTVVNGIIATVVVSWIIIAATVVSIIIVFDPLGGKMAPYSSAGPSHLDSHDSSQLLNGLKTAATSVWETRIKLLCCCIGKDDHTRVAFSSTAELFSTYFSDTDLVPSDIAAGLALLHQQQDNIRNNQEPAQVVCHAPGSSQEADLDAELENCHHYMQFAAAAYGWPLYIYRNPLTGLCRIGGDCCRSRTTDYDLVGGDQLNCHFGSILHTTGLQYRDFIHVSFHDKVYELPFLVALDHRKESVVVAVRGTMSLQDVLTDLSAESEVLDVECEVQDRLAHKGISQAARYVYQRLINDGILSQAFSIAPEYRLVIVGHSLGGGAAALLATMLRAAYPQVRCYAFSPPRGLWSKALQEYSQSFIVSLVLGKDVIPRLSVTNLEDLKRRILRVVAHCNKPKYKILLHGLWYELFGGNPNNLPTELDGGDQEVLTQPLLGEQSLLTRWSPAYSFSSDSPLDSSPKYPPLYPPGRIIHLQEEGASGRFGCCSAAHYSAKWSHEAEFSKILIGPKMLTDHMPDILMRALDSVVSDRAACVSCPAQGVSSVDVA
MIN6 prolif-1: inducers of MIN6 beta-cell proliferation, primary screen, ATP luminescence, uHTS; MIN6 cells proliferation, ATPlite luminescence, 48 h; cells starved in 0.2% serum; 100% = growth in 10% serum; proliferation, % at 10 µM; hit rate 0.29% among 330,000;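 active = compounds whose signal lies at least 3.5 SD above the mean of all wells on their plate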;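 note: 0% = DMSO-treated cells in low-serum medium and 100% = 10% serum control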
SENP1 inh: human SENP1 catalytic domain inhibitors, primary screen, biochemical, FRET, uHTS; recombinant SENP1 catalytic domain, CyPet-SUMO1-YPet FRET cleavage; inhibition, % at 10 µM; Sentrin-specific protease 1 (Homo sapiens), Q9P0U3; hit rate 0.21% among 360,000; AID 624204, 2012;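 active = inhibition at least 30% at 10 µM, raw YFP signal under a set limit, fluorescence ratio 0.5 to 1.5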;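 note: 0% = enzyme with DMSO and 100% = no enzyme wells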
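Controls: no-enzyme wells low, DMSO-plus-enzyme wells high control. Test system: human recombinant His6-tagged SENP1 catalytic domain enzyme. Reagent: SFCypet-SUMO1-SFYpet FRET protein substrate, 25 nM final. Doses: one dose per compound, 10 µM, 0.5% DMSO. Detection: FRET, CFP and YFP emission. Timing: 50 min reaction at room temperature.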
Myeloid diff MLP: induction of myeloid progenitor differentiation, primary screen, cell-based, flow cytometry, MLPCN library | hit rate 1% among 360,000 | calls only at 10 µM | ER-HoxA9 myeloid progenitors, lysozyme-GFP differentiation;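 active = normalized GFP-positive differentiation at or above the plate's own cutoff, the solvent-only control mean plus 3 SD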;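 note: cells exposed to compound for four days before flow analysis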
MIN6 prolif-2: inducers of beta-cell proliferation in MIN6, confirmation, MIN6 cells, mouse; shares compounds with MIN6 prolif-1; ATPlite luminescence, 48 h; cells kept in 0.2% serum; scaled between 0.2% and 10% serum; proliferation increase, % at 50 µM; 920 tested, under 10 active;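 active = proliferation increase above 40% at any of the four tested concentrations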
Active calls of the source: *; i = inactive; u = inconclusive; x = no result shown; + = active, no number.

SMILES	MT1-MMP act inh	NRP1-CendR mod	DAGLB inhibitor	MIN6 prolif-1	SENP1 inh	Myeloid diff MLP	MIN6 prolif-2
COc1ccc(C(O)c2nccc3cc(OC)c(OC)cc23)cc1OC (stereo unspecified)	1	4	0	-2	1	i	x
COc1ccc(CC(=O)N2CCN(c3ccc(C4=NNC(=O)CC4C)cc3)CC2)cc1 (stereo unspecified)	4	-1	1	4.6*	-1	i	-1
O=C(Nc1ccccc1C(=O)NCc1ccco1)c1ccco1	-2	-13	1	0	-2	i	x
N#C/C(=C\C1=C(N2CCOCC2)C(=C/c2cccc([N+](=O)[O-])c2)/CC1)C(=O)Nc1ccccc1F	15	-81	5	x	82	i	x
CC1(C)CNC(=O)CC(C)(C)N1O	-1	12	-2	6.6*	3	i	-4
CCN(CC)S(=O)(=O)c1ccc(N=Cc2c(C)c(C#N)c(=O)n(C)c2O)cc1	-2	-12	3	0	-2	i	x
COc1ccc(CCNC(=O)CN2c3cccc4cccc(c34)S2(=O)=O)cc1	0	12	-5	13*	1	i	5
CS(=O)(=O)c1ccc(-c2csc(-c3cccnc3)n2)cc1	-1	-6	-1	9.8*	-1	i	3
CCOC(=O)Cc1cc(=O)n2[nH]c(C)c(-c3ccccc3)c2n1	25	-4	3	6.1*	-5	i	-3
COC(=O)CCCC1=CC2=C(c3ccccc3)C(=O)C(C)(OC(=O)C3CCCC3)C(=O)C2=CN1CC(C)C (stereo unspecified)	-6	28*	0	-1	-10	i	x
Cc1ccc(S(=O)(=O)N2CCN(C(=O)Cn3nc(C)c([N+](=O)[O-])c3C)CC2)c(C)c1	2	-5	2	2	1	i	x
COc1cc([N+](=O)[O-])ccc1NC(=O)c1cccc(NC(=O)C(C)C)c1	-2	4	-3	7.8*	-2	i	-3
Cc1ccc(S(=O)(=O)N2CCN(C(=O)C3CCCC3)CC2)cc1C	2	7	-3	-3	0	i	x
O=C(CSCc1c(Cl)cccc1Cl)NCc1ccco1	3	19	-9	9.2*	-2	i	-3
C(=C\c1ccc2ccccc2n1)/c1ccccc1	4	1	-9	-3	1	i	x
COc1cccc(/C=N/NC(=O)CO/N=C(\C)c2cccs2)c1OC	3	0	-6	4.6*	3	i	0
COc1cc(C=Nc2cccc([N+](=O)[O-])c2C)ccc1OC(C)=O	6	-4	2	6.4*	2	i	0
COc1ccc(NC(=O)Cn2nnc(C(=O)NCc3cccs3)c2N)c(OC)c1	3	-4	-1	0	2	u	x
Cc1cccc(/C=N/n2c(C3CCCCC3)n[nH]c2=S)c1	1	-2	-10	6.7*	3	i	-6
Cc1ccccc1OCCCn1c(=O)sc2ccccc21	-9	0	-15	-2	2	i	x
COc1cccc(-n2nc(C(C)=O)c(C#N)c2-c2ccco2)c1	-5	14	0	9.4*	-1	i	2
COc1ccc(-n2c(C)c(C(C)=O)c3cc(OC(C)=O)ccc32)cc1	-13	-8	1	5.3*	1	i	-5
CS(=O)(=O)N(CC(=O)Nc1ccccc1Cl)c1ccc(Cl)cc1	1	-5	-1	-1	1	i	x
Cc1nc2ccc(NS(=O)(=O)c3ccc(F)cc3)cc2s1	0	9	1	-2	-1	i	x
CCOC(=O)[C@@H]1[C@H]2COc3ccccc3[C@H]2N2C(=O)N(c3ccc(C)cc3)C(=O)[C@]12C	-1	3	-1	-5	0	i	x
SMILES	MT1-MMP act inh	NRP1-CendR mod	DAGLB inhibitor	MIN6 prolif-1	SENP1 inh	Myeloid diff MLP	MIN6 prolif-2
C[C@]12CCC3C(CC[C@H]4CC(O)CC[C@]34C)C1CC/C2=N/NC(=O)c1ccncc1 (stereo partly specified)	-1	7	-2	1	-1	+	x
CCc1nc2c(OCC3COc4ccccc4O3)cccn2c1N(C)C(=O)c1ccc(OC)cc1 (stereo unspecified)	-3	-12	x	x	5	i	x
C/C(=N\NC(=O)c1ccccn1)C12CC3CC(CC(C3)C1)C2	15	-25	-3	6.6*	4	i	-5
COc1cccc(-c2ncc3ccccc3c2COC(=O)c2ccc(Br)cc2)c1	0	-4	-4	-6	1	i	x
CC(C)c1nc2n[nH]c(N)c2c2c1CCCC2	-4	4	0	6.1*	1	i	7
CCOc1nc2cnccc2n(CC(=O)Nc2ccccc2C(=O)OC)c1=O	-2	5	1	14*	-7	i	1
CCOC(=O)c1ccc(NC(=O)CSC2=NN3CCCC(=O)N=C3S2)cc1	-2	6	0	-3	0	i	x
COc1ccc(OC)c(NC(=O)c2cc3n(n2)C(C(F)(F)F)CC(c2ccc4c(c2)OCO4)N3)c1 (stereo unspecified)	-5	-1	-6	-6	2	i	x
Cc1cccc(-c2n[nH]c(=S)n2Cc2ccccc2)c1	x	-17	-3	6.3*	2	i	-4
CCNC(=S)Nc1cc(C)ccn1	1	2	-1	0.0*	1	i	2
COc1ccc(CNC/C=C/c2ccccc2)cc1	1	2	0	7.6*	-2	i	-6
CCOC(=O)c1cc(-c2ccc(OC)cc2)nn1-c1ccc(C(=O)O)cc1	2	-5	2	0	1	i	x
COCCSc1ccccc1C(=O)Nc1ccc(S(=O)(=O)N2CCOCC2)cc1	0	10	-3	-1	1	i	x
CCn1c(=O)c2cc(C(=O)N(C)c3ccc(OC)cc3OC)sc2c2ccccc21	-4	8	-2	6.7*	3	i	-6
Cc1cccc(-n2c(C)n[nH]c2=S)c1	5	6	-2	2	1	i	x
COc1ccc2c(c1)OC[C@H]1[C@H]2N2C(=O)c3cc(Cl)ccc3NC(=O)[C@@]2(C)[C@H]1c1ccccc1	-23	-10	-2	-7	-2	i	x
